# Autophagy mod: autophagy modulators in MEF cells, primary screen, imaging, high-content, MEF GFP-LC3; MEF GFP-LC3 puncta imaging; test concentration mostly 10 µM; calls only at 10 µM (by protocol); 190,000 tested, 0.98% active;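 active = percentage of spot-positive cells more than 3 SD above its plate mean, without a fluorescence outlier flag or 80% toxicity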;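 also: spot-positive cell cutoff set from DMSO-treated cells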
# L major viab: Leishmania major promastigote growth inhibition, primary screen; inhibition, % at 10 µM; Leishmania major promastigotes, resazurin fluorescence viability; AID 1063, 2008; 200,000 tested, 9% active; in the data active = inhibition above about 50%;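 also: promastigotes grown with compound for 44 hours at 28 °C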
# CHOP inh: inhibitors of CHOP promoter induction, primary screen, cell-based, unfolded protein response, luciferase reporter. CHO-K1 CHOP-promoter luciferase, tunicamycin-induced, 15-18 h. inhibition, % at 10 µM. 220,000 tested, 3.8% active. AID 2732, 2010;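 active = compounds that reduced the stress-induced luciferase reporter signal by more than about 70% of percent inhibition, limit read from the data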;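 also: 0% = tunicamycin plus vehicle and 100% = wells without tunicamycin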
# b-catenin transl: modulators of beta-catenin nuclear translocation, primary screen, imaging, HeLa cells, immunofluorescence, high-content | nuclear translocation activity, % at 5 µM | 190,000 tested, 0.3% active;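 active = nuclear translocation activity above 50% at 5 µM, with a well cell count of 50 or more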;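 also: per-cell ratio of nuclear to cytoplasmic median beta-catenin stain intensity; plate controls were DMSO negative control for no effect and GSK-3 inhibitor IX positive control for full effect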
#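 Signal – beta-catenin immunofluorescence imaging with DAPI · Test system – human HeLa cell line · Dosing – 5 µM primary single dose, 0.1% DMSO, 0.02–20 µM confirmation series · Measure – % activation, nuclear-to-cytoplasmic median beta-catenin signal ratio per cell · Incubation – 24 h compound exposure at 37°C, 5% CO2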
# Dynein transport: inhibitors of GR-EGFP nuclear translocation, primary screen, dynein cargo transport inhibitor project, imaging, high-content, 3617.4 mouse cells; test concentration mostly 20 µM; stimulated with dexamethasone, 1 µM; active compounds read low; z-score, hits read low; 220,000 tested, 0.47% active; AID 1381, 2008;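 active = plate z-score of nuclear minus cytoplasmic receptor signal below a set negative limit, without overly bright fluorescence or cell loss, cut at about -3.5 in these data, passing the limit was not always enough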;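 also: z-score of nuclear minus cytoplasmic ring GR-EGFP intensity difference per well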
#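 Buffer or medium – tet-free medium with charcoal-stripped serum · Signal – automated 10x imaging of fixed Hoechst-stained cells · Also added – dexamethasone agonist, 1.0 µM final, for 30 min · Incubation – induction 48 h, compound 1 h, agonist 30 min · Read-out – GR-EGFP nuclear translocation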
# MT stabilize HCS: microtubule stabilizers in HeLa cells, primary screen, imaging, high-content imaging. HeLa tubulin immunostaining HCS, 24 h; share of cells brighter than vehicle mean+2SD. % tubulin-high responders, % at 10 µM. 200,000 tested, 0.83% active;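 active = plate Z-score above 3 for both tubulin-high and condensed-nucleus cell shares, with cell loss under 80%, at 10 µM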;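 also: anti alpha tubulin signal scored within the nucleus-defined area of each cell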
# An asterisk follows results filed as active; i = inactive; nt = no result given; + = active, no number. Hits are enriched below; roughly 12% of the tested compounds scored in any of these assays.
SMILES,Autophagy mod,L major viab,CHOP inh,b-catenin transl,Dynein transport,MT stabilize HCS
COc1ccc(NC(=O)CC2C(=O)N(C)C(=S)N2CCc2ccccc2F)cc1 (stereo not given),i,8,16,0,0.2,2
COc1cc(N2CCCC2)c(OC)cc1/C=C(/C#N)c1cccc(F)c1,+,3,29,5,-0.56,9
O=C(Nc1ccc(S(=O)(=O)Nc2ncccn2)cc1)c1cccc(S(=O)(=O)N2CCOCC2)c1,nt,nt,-1,1,1.1,nt
Fc1ccc(NC(=S)N2CCN(c3ncccn3)CC2)cc1,i,-4,17,1,0.52,3
CCOc1ccc(NC(=O)Nc2cccnc2)cc1,i,0,-22,1,-0.26,6
Cc1cccc(NC(=S)NC2CC3CCCC(C2)N3Cc2cccs2)c1C (stereo not given),i,85*,-2,0,0.26,3
S=C(Nc1ccccc1)Nc1ccc(Cl)cc1Cl,i,26,26,nt,-0.29,3
Cn1cc(-c2nnc(-c3ccccc3)o2)c2ccccc21,i,-2,20,1,1.3,3
N#C/C(=C\c1ccc(Cl)cc1)c1nc2ncccc2[nH]1,i,79*,-48,21,1.2,42*
CN(C)c1ccc(/C=C/C=C2/SC(=S)N(c3ccccc3)C2=O)cc1,+,18,34,nt,-2.5,28
COc1ccc(OC)c(C2C(C(=O)Nc3nc4ccccc4s3)=C(C)NC3=C2C(=O)CCC3)c1 (stereo not given),i,98*,-70,1,0.019,5
O=C(c1cccnc1)N1CCN(c2c(Cl)cccc2[N+](=O)[O-])CC1,i,-5,1,3,-0.064,1
CCC(CC)=N/N=C/c1c(O)n(CC)c2cc(C3=NNC(=O)CC3)ccc12,i,3,-2,1,1.9,5
Cn1cnnc1SCC(=O)NCCc1ccc(Cl)cc1Cl,i,4,-6,0,-0.36,3
COc1ccc(C(=O)c2ccc(OC)c(N)c2)cc1N,+,5,nt,nt,1.1,34*
O=C(CCN1CCc2ccccc2CC1)c1ccc2c(c1)OCCO2,i,89*,9,nt,-3.3,1
COc1ccc(S(=O)(=O)Nc2ccccc2C)cc1,i,5,24,-7,0.61,35
CC(C)(C)NC(=O)CSc1nc(N)c(-c2ccccc2)c(=O)[nH]1,i,-2,21,2,-0.91,nt
Cc1ccc(-c2ccc(/C=N/n3cnnc3)o2)cc1Cl,i,71*,28,nt,-1.1,1
CCCN(CCC)CCCNC(=O)c1cn(CC)c2ccc(S(=O)(=O)N3CCc4ccccc4C3)cc2c1=O,i,99*,19,-1,0.5,5
CCC(C)n1c(OC)nc2c1c(=O)n(C)c(=O)n2C (stereo not given),i,-5,-12,1,-0.16,2
CCN(CC)c1ccc(/C=C(/C#N)C(=O)NC(C)C)o1,i,-5,28,1,0.8,2
C=CCNc1ncnc2ccccc12,i,22,nt,-1,0.085,5
CC(C)c1ccccc1OCC(=O)NC1CCCc2ccccc21 (stereo not given),i,5,75*,2,0.31,3
Cc1cc(C)cc(N(CC(=O)NCCSc2ccccn2)S(=O)(=O)c2ccccc2)c1,i,9,47,-2,-0.42,2
SMILES,Autophagy mod,L major viab,CHOP inh,b-catenin transl,Dynein transport,MT stabilize HCS
O=C(COc1ccc(/C=N/NC(=O)c2ccccc2O)cc1)Nc1ccc([N+](=O)[O-])cc1,i,-10,90*,-1,-0.89,4
COc1ccc(CN2CCN(C3CCSCC3)CC2CCO)c(C)c1C (stereo not given),i,88*,15,-2,1.7,1
O=C(c1ccccc1)c1cc([N+](=O)[O-])ccc1N1CCCC1,i,12,21,8,-0.41,3
COc1ccccc1-c1cc(C(=O)N/N=C/c2cccs2)c2ccccc2n1,i,51*,44,nt,-0.05,2
CCOC(=O)c1c(C)nc2ccc(Cl)cc2c1-c1ccccc1,i,51*,82*,-2,-0.04,3
COc1ccc(NC(=S)NC2CC3CCC(C2)N3Cc2ccco2)cc1 (stereo not given),i,42,3,2,1.1,3
O=C(CCC1CCCN(Cc2ccncc2)C1)NCc1ccc(F)c(F)c1 (stereo not given),i,92*,38,1,-0.066,5
Cc1ccccc1-c1cc(C(=O)Nc2sc(C)c(C)c2C(N)=O)c2ccccc2n1,i,19,75*,3,-0.81,2
c1csc(COc2ccccc2CNC2CCCCC2)c1,i,81*,-11,-1,-0.64,6
CC(C)(C)NC(=O)C(c1ccncc1)N(C(=O)C1CSC(=O)C1)c1ccccc1 (stereo not given),i,-5,9,0,-0.32,3
Cc1ccc(C=Nc2ccccc2C(N)=O)s1,i,-4,7,27,-0.42,22*
O=C(Cc1ccc(Cl)cc1)N/N=C/c1c(Cl)cccc1Cl,i,72*,32,0,1.9,4
Cc1ccc(NC(=O)c2ccc(NCCN)c([N+](=O)[O-])c2)cc1Cl,i,100*,14,5,-0.84,3
Nn1c(SCc2ccccc2F)nnc1-c1ccccn1,nt,nt,-17,-1,0.67,nt
CCN(CC)C(=O)C1CCCN(Cc2ccc(F)c(F)c2)C1 (stereo not given),i,-5,86*,0,-0.47,2
CC1=Nn2c(nc(-c3ccccc3)c2-c2ccccc2)NC(=O)C1Br (stereo not given),i,-5,12,nt,-0.38,1
COc1ccc(CNC(=O)CCCn2nc([N+](=O)[O-])cc2C)cc1,i,-6,3,-3,-0.98,3
O=C(Nc1nnc(C(F)(F)F)s1)c1ccc(N2C(=O)C3C4C=CC(C4)C3C2=O)cc1 (stereo not given),i,-6,-7,nt,-0.47,1
Cc1ccc(CC(=O)NCc2ccc(F)cc2)cc1,i,-5,3,13,-0.16,25*
Cc1ccc(NC(=O)CN(C)C(=S)NC2CC2)cc1,i,2,5,2,-0.51,3
O=C1CSC(c2cccc(Cl)c2Cl)N1c1ccccn1 (stereo not given),i,91*,25,0,1.7,1
COc1ccc(C2NC(C(=O)O)CS2)cc1COCC(F)(F)F (stereo not given),i,-5,21,nt,0.13,4

# Bioassay records (PubChem)
